Series [1] has as its target T1, Histone acetyltransferase RTT109 (Saccharomyces cerevisiae (strain ATCC 204508 / S288c) (Baker's yeast), UniProt Q07794).
T1 sequence (Q07794 whole entry): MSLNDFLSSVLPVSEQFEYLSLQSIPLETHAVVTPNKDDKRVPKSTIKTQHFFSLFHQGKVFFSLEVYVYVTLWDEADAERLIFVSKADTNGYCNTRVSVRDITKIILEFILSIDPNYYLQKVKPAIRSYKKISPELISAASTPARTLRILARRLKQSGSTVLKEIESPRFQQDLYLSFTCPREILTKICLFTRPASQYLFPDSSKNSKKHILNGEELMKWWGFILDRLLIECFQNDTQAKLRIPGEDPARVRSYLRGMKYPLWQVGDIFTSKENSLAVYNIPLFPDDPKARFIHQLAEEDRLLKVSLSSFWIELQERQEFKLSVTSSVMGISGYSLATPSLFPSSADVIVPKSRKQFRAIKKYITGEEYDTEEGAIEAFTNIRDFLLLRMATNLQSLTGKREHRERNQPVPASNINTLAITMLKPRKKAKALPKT
The series is described as follows: Inhibition of Vps75-stimulated recombinant Saccharomyces cerevisiae histone acetyltransferase Rtt109 using Asf1-dH3-H4 as substrate assessed as coenzyme A production after 45 mins by CPM based HTS assay. In a few lines:
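Recombinant Rtt109–Vps75 at 50 nM, with Asf1–dH3–H4 as substrate and acetyl-CoA as acetyl donor. Buffer contained freshly prepared 0.01% Triton X-100. The CoA product was detected by fluorescence of its CPM adduct. Plates had Z′ ≥0.5. IC50 came from a four-parameter variable-slope fit.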

A short description of series [2]: Fluorescence quenching assessed as fluorescence signal reduction at 10 uM after 10 mins. The format is physicochemical. In a few lines: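 CPM (20 μM final) and CoA (5 μM final) reacted to completion in assay buffer (stable plateau, usually ~5 min); adduct solution added to wells preplated with compound; shaken 5 min, equilibrated 5 min at room temperature; fluorescence intensity read as percent signal reduction versus DMSO controls. Flagged as quencher at >20% signal reduction at 10 μM final compound.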

Series [3] in a line: Fluorescence quenching in HTS buffer assessed as fluorescence signal reduction at 10 uM after 10 mins. It counts as physicochemical.
A short description of series [4]: Fluorescence quenching in HTS buffer with […] CoA assessed as fluorescence signal reduction at 10 uM after 10 mins. The format is physicochemical.
Series [5] is described as follows: Fluorescence quenching in HTS buffer with 20 uM 7-diethylamino-3-(4'-maleimidyl-phenyl)-4-methylcoumarin assessed as fluorescence signal reduction at 10 uM after 10 mins. The format is physicochemical.
In series [6] the target is T2, Histone acetyltransferase RTT109 (Saccharomyces cerevisiae (strain ATCC 204508 / S288c) (Baker's yeast)) (UniProt Q07794).
T2 sequence (whole entry): T1 sequence (Q07794 whole entry)
The series is described as follows: Inhibition of Vps75-stimulated recombinant Saccharomyces cerevisiae histone acetyltransferase Rtt109 assessed as H3K56 acetylated product at […] after 45 mins by Slot bolt inhibiton assay.

Series [7] concerns the target T2, Histone acetyltransferase RTT109 (Saccharomyces cerevisiae (strain ATCC 204508 / S288c) (Baker's yeast)). As to the kind of experiment: Inhibition of Vps75-stimulated recombinant Saccharomyces cerevisiae histone acetyltransferase Rtt109 assessed as H3K27 acetylated product at […] after 45 mins by Slot bolt inhibiton assay.

Each structure is given as a SMILES string. Active and inactive are the calls of the source.

Regarding `[Cl-].c1ccc(C[n+]2sc(Nc3ccccc3)nc2-c2ccccc2)cc1`, the IC50 in series [1] (read-out: IC50) was found to be 3.1 µM. The Activity result in series [2], in series [3], in series [4] and in series [5] was “Not Active” throughout.
On to `O=[N+]([O-])c1ccc(Sc2nnc(-c3ccccc3)o2)c2nonc12`, for which the IC50 in series [1] (read-out: IC50) came to 1.1 µM. Also, the outcome in series [6] and in series [7] was Active. Besides, the Activity result in series [2], in series [3], in series [4] and in series [5] was “Not Active” in each case.
Consider `O=[N+]([O-])c1ccc(Sc2nnc[nH]2)c2nsnc12`, for which the IC50 in series [1] (read-out: IC50) amounted to 1.7 µM. The result in series [6] and in series [7] was Active. In addition, the Activity entry in series [2], in series [3], in series [4] and in series [5] was “Not Active” each time.
With `Cc1ccc(S(=O)(=O)C[n+]2sc(N(c3ccccc3)c3ccccc3)nc2-c2ccccc2)cc1.[Cl-]`, the IC50 in series [1] (read-out: IC50) worked out at 26 µM. Further, the Activity result in series [2], in series [3], in series [4] and in series [5] was “Not Active” each time.
Turning to `COc1ccc(-c2nnc(Sc3ccc([N+](=O)[O-])c4nonc34)o2)cc1`, in series [1] (read-out: IC50), the IC50 came to 0.96 µM. The outcome in series [6] and in series [7] was Active. For the same compound, the Activity result in series [2], in series [3], in series [4] and in series [5] was “Not Active” in each case.
Consider `O=C1C=CC(=O)N1c1ccccc1`, for which, in series [1] (read-out: IC50), the IC50 is 7.6 µM. The outcome in series [6] and in series [7] was Active. Moreover, the Activity entry in series [2], in series [3], in series [4] and in series [5] was “Not Active” in each case.
As for `Cc1ccc(S(=O)(=O)C[n+]2sc(N(c3ccccc3)c3ccccc3)nc2-c2ccccc2)cc1.[Br-]`, in series [1] (read-out: IC50), the IC50 was determined as 42 µM. Besides, the Activity entry in series [2], in series [3], in series [4] and in series [5] was “Not Active” in each case.
Regarding `CN(C)c1nc(-c2ccccc2)[n+](C)s1.[O-][Cl+3]([O-])([O-])[O-]`, in series [1] (read-out: IC50), the half-maximal inhibitory concentration (IC50) amounted to 5.3 µM. Further, the result in series [6] and in series [7] was Active. For the same compound, the Activity result in series [2], in series [3], in series [4] and in series [5] was “Not Active” each time.
For the compound `Cc1ccc(N2C(=O)C=CC2=O)cc1`, the half-inhibitory concentration (IC50) in series [1] (read-out: IC50) came out at 6 µM. Besides, the result in series [6] and in series [7] was Active. Also, the Activity entry in series [2], in series [3], in series [4] and in series [5] was “Not Active” each time.
Turning to `COc1ccc(-c2nnc(Sc3ccc([N+](=O)[O-])c4nonc34)[nH]2)cc1`, the 50% inhibitory concentration (IC50) in series [1] (read-out: IC50) amounted to 2.3 µM. Besides, the outcome in series [6] and in series [7] was Active. Also, the Activity entry in series [2], in series [3], in series [4] and in series [5] was “Not Active” each time.
On to `CC(C)c1ccc(S(=O)(=O)Nc2cc(SCCC(=O)O)c(O)c3ccccc23)cc1`, for which the IC50 result in series [1] is listed as “Not Active”. The Activity result was “Not Active” in series [2], “Not Active” in series [3], “Not Active” in series [4] and “Active” in series [5].
With `[Br-].c1ccc(C[n+]2sc(Nc3ccccc3)nc2-c2ccccc2)cc1`, the IC50 in series [1] (read-out: IC50) is 3.1 µM. Besides, the Activity entry in series [2], in series [3], in series [4] and in series [5] was “Not Active” throughout.
Regarding `Cc1ccc(-c2nc(N(c3ccccc3)c3ccccc3)s[n+]2CS(=O)(=O)c2ccccc2)cc1.[O-][Cl+3]([O-])([O-])[O-]`, the result in series [6] and in series [7] was inactive. For the same compound, the Activity result in series [2], in series [3], in series [4] and in series [5] was “Not Active” each time.
As for `[Br-].c1ccc(Nc2nc(-c3ccccc3)[n+](-c3ccccc3)s2)cc1`, the result in series [6] and in series [7] was Active. Moreover, the Activity result in series [2], in series [3], in series [4] and in series [5] was “Not Active” in each case.
For `O=S(=O)(C[n+]1sc(Nc2ccc(Cl)cc2Cl)nc1-c1ccccc1)c1ccccc1.[Cl-]`, the result in series [6] and in series [7] was Active. Moreover, the Activity entry in series [2], in series [3], in series [4] and in series [5] was “Not Active” throughout.
With `Cc1ccc(-c2nnc(SC3CC(=O)N(c4ccc(Oc5ccccc5)cc4)C3=O)[nH]2)cc1` (stereo not drawn), the result in series [6] and in series [7] was Active. For the same compound, the Activity result in series [2], in series [3], in series [4] and in series [5] was “Not Active” each time.
Regarding `CCC(=O)OCCNc1cc(Sc2nnc(-c3ccccc3)s2)c2nonc2c1[N+](=O)[O-]`, the result in series [6] and in series [7] was Active. Also, the Activity result in series [2], in series [3], in series [4] and in series [5] was “Not Active” throughout.
Consider `CC(C)(C)c1ccc(S(=O)(=O)Nc2cc(SCC(=O)O)c(O)c3ccccc23)cc1`, for which the IC50 entry in series [1] is listed as “Not Active”. In addition, the Activity entry in series [2] is listed as “Not Active”; in series [3], “Not Active”; in series [4], “Not Active”; in series [5], “Active”.
On to `CCOc1ccc(Nc2nc(-c3ccc(C)cc3)[n+](Cc3ccc([N+](=O)[O-])cc3)s2)cc1.[Br-]`, for which the result in series [6] and in series [7] was Active. Also, the Activity result in series [2], in series [3], in series [4] and in series [5] was “Not Active” in each case.
For the compound `Cc1nnc(SC2CC(=O)N(c3ccc(Br)cc3)C2=O)s1` (stereo not drawn), the outcome in series [6] and in series [7] was Active. Besides, the Activity result in series [2], in series [3], in series [4] and in series [5] was “Not Active” in each case.
Take `[O-][Cl+3]([O-])([O-])[O-].c1ccc(C[n+]2sc(N(c3ccccc3)c3ccccc3)nc2-c2ccccc2)cc1`: the outcome in series [6] and in series [7] was Active. Further, the Activity result in series [2], in series [3], in series [4] and in series [5] was “Not Active” in each case.
On to `Cc1occc1-c1nnc(SC2=CS(=O)(=O)c3ccccc32)o1`, for which the result in series [6] and in series [7] was Active. Also, the Activity result in series [2], in series [3], in series [4] and in series [5] was “Not Active” each time.
Turning to `O=C(O)CSc1cc(NS(=O)(=O)c2cccc([N+](=O)[O-])c2)c2ccccc2c1O`, the IC50 entry in series [1] is “Not Active”. For the same compound, the Activity entry in series [2] was “Not Active”; in series [3], “Not Active”; in series [4], “Not Active”; in series [5], “Active”.

(Values after ChEMBL document CHEMBL3414544, “PAINS in the assay: chemical mechanisms of assay interference and promiscuous enzymatic inhibition observed during a sulfhydryl-scavenging HTS” (J Med Chem, 2015).)
